According to ChEMBL document CHEMBL1128183, “Hypoxia-selective agents derived from 2-quinoxalinecarbonitrile 1,4-di-N-oxides. 2” (1995):

How the values were obtained:
[1] = tested on: V79; assay: Concentration giving 1% of control V79 cells survival in hypoxia; format: functional, Cricetulus griseus
How it was run: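 V79 Chinese hamster lung fibroblasts, trypsinized from exponential monolayers into suspension (2 × 10^4 cells/mL, EMEM + 10% FBS + 10 mM HEPES), gassed with nitrogen 30 min before and throughout 2 h drug exposure; duplicate flasks per dose. Cells replated, colonies (>64 cells) counted after 7 days at 37 °C; dose-response curve gives micromolar dose for 1% of control survival.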

[2] = Hypoxia cytotoxicity ratio (HCR), calculated by dividing the dose in air by the dose in hypoxia giving 1% control cell survival.; format: functional
How it was run: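 Suspension cultures of V79 cells gassed continuously with pure air or nitrogen (30 min pre-gassing, then 2 h exposure), two flasks per dose, DMSO and nitracrine 0.06 μM controls. Clonogenic survival from plating efficiency relative to control after 7-day colony growth; ratio = air dose over hypoxic dose each giving 1% control survival, from dose-response curves.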

| SMILES | Potency [1] [µM] | HCR [2] |
| --- | --- | --- |
| Cc1cc2c(cc1C)[n+]([O-])c(C#N)c[n+]2[O-] | 14 | >7 |
| COc1cc2c(cc1Cl)[n+]([O-])cc(C#N)[n+]2[O-] | 0.4 | >50 |
| CCN(CC)CCNc1c(C#N)[n+]([O-])c2cc(OC)ccc2[n+]1[O-] | 1 | 100 |
| N#Cc1c[n+]([O-])c2ccc(F)cc2[n+]1[O-] | 2 | >50 |
| N#Cc1c(N)[n+]([O-])c2cc(F)c(F)cc2[n+]1[O-] | 1 | <10 |
| COc1ccc2c(c1)[n+]([O-])c(C#N)c(NCCCN(C)C)[n+]2[O-] | 2 | 200 |
| CCN(CC)CCNc1c(C#N)[n+]([O-])c2cc(Cl)ccc2[n+]1[O-] | 0.5 | 40 |
| COc1cc2c(cc1Cl)[n+]([O-])c(N)c(C#N)[n+]2[O-] | 10 | <10 |
| CCN(CC)CCNc1c(C#N)[n+]([O-])c2cc(C(F)(F)F)ccc2[n+]1[O-] | 0.6 | 50 |
| Cc1c(C#N)[n+]([O-])c2ccccc2[n+]1[O-] | 10 | 15 |
| CN(C)CCCNc1c(C#N)[n+]([O-])c2ccccc2[n+]1[O-] | 1 | 300 |
| CN(C)CCCNc1c(C#N)[n+]([O-])c2cc(C(F)(F)F)ccc2[n+]1[O-] | 0.3 | 340 |
| N#Cc1c[n+]([O-])c2cc(Cl)c(Cl)cc2[n+]1[O-] | 0.7 | 10 |
| N#Cc1c(N)[n+]([O-])c2ccc(Cl)cc2[n+]1[O-] | 9 | 150 |
| CCN(CC)CCNc1c(C#N)[n+]([O-])c2cc(F)ccc2[n+]1[O-] | 0.4 | 75 |
| N#Cc1c[n+]([O-])c2ccc(C(F)(F)F)cc2[n+]1[O-] | 6 | 80 |
| N#Cc1c(N)[n+]([O-])c2cc(Cl)c(Cl)cc2[n+]1[O-] | 1 | 80 |
| N#Cc1c[n+]([O-])c2ccc(Cl)cc2[n+]1[O-] | 3 | 30 |
| CCN(CC)CCNc1c(C#N)[n+]([O-])c2cc(C)ccc2[n+]1[O-] | 3 | 100 |
| N#Cc1c(N)[n+]([O-])c2ccc(F)cc2[n+]1[O-] | 15 | 100 |

| SMILES | Potency [1] [µM] | HCR [2] |
| --- | --- | --- |
| N#Cc1c(N)[n+]([O-])c2ccc(-c3ccc([N+](=O)[O-])cc3)cc2[n+]1[O-] | 4 | 15 |
| N#Cc1c(NCCCN2CCOCC2)[n+]([O-])c2cc(Cl)ccc2[n+]1[O-] | 0.8 | >125 |
| CN(C)CCCNc1c(C#N)[n+]([O-])c2cc(Cl)ccc2[n+]1[O-] | 0.4 | 250 |
| Cc1ccc2c(c1)[n+]([O-])c(C#N)c(NCCCN(C)C)[n+]2[O-] | 1 | 300 |
| N#Cc1c(N)[n+]([O-])c2ccc(C(F)(F)F)cc2[n+]1[O-] | 7 | 75 |
| N#Cc1c(NCCCN2CCOCC2)[n+]([O-])c2ccc(Cl)cc2[n+]1[O-] | 2 | 300 |
| N#Cc1c(NCCO)[n+]([O-])c2ccc(Cl)cc2[n+]1[O-] | 4 | 75 |
| CN(C)CCNc1c(C#N)[n+]([O-])c2cc(Cl)ccc2[n+]1[O-] | 0.3 | 100 |
| N#Cc1c[n+]([O-])c2cc(F)c(F)cc2[n+]1[O-] | 0.3 | 5 |
| Cc1ccc2c(c1)[n+]([O-])c(C#N)c[n+]2[O-] | 6 | 200 |
| N#Cc1c(NCCCn2ccnc2)[n+]([O-])c2ccc(Cl)cc2[n+]1[O-] | 2 | >50 |
| CN(CCCNc1c(C#N)[n+]([O-])c2cc(Cl)ccc2[n+]1[O-])CCCNc1c(C#N)[n+]([O-])c2cc(Cl)ccc2[n+]1[O-] | 0.7 | 10 |
| N#Cc1c[n+]([O-])c2ccccc2[n+]1[O-] | 5 | >100 |
| COc1ccc2c(c1)[n+]([O-])c(C#N)c[n+]2[O-] | 5 | >200 |
| N#Cc1c(N)[n+]([O-])c2ccccc2[n+]1[O-] | 30 | 80 |
| N#Cc1c[n+]([O-])c2ccc(-c3ccc([N+](=O)[O-])cc3)cc2[n+]1[O-] | 0.2 | 200 |
| CCN(CC)CCNc1c(C#N)[n+]([O-])c2ccccc2[n+]1[O-] | 0.9 | 120 |
| COc1ccc2c(c1)[n+]([O-])c(C#N)c(N)[n+]2[O-] | 30 | >10 |
| Nc1n[n+]([O-])c2ccccc2[n+]1[O-] [TIRAPAZAMINE] | 30 | 75 |
| CN(C)CCCNc1c(C#N)[n+]([O-])c2cc(F)ccc2[n+]1[O-] | 0.6 | 170 |
